Results reported in PubChem BioAssay.
The source made the active and inactive calls.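 How the source made its calls, unless noted: active means inhibition at or above 50% at 10 µM; inactive means inhibition below 50%.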

Experiments:
[1] = inhibitors of TNFa-induced NFkB p65 translocation, primary screen, imaging, HUVEC, MLSMR starter and 10KST1 sets (AID 438;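 active means inhibition above 20% together with a positive visual image hit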;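 further: compound added about 3h40 before a 20 min TNFalpha stimulation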;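 on inhibition: signal is the nuclear over cytoplasmic p65 intensity ratio per well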); details: HUVEC TNFa-induced p65 nuclear translocation; cell count: measured here: nuclei count (cytotoxicity indicator), at 2.08 µM; inhibition: at 2 µM, stronger effect = higher value, 0% TNFa-plus-vehicle, 100% no-TNFa wells
[2] = inhibitors of mutant huntingtin aggregation, primary screen, imaging, exon1htt(103Q)mCFP cells, high-content imaging (AID 483;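 active means visual image review flags a hit and inhibition of aggregation exceeds 20%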;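 further: compound exposure lasted 3 days before fixation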;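 on nuclei count: percent of the per-plate median nuclei count of sample wells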); details: exon1htt(103Q)mCFP cell line, aggregate imaging, at 2 µM; inhibition of aggregation: stronger effect = higher value; nuclei count: measured here: cell count, toxicity
[3] = inhibitors of E-selectin induction by TNFa, primary screen, imaging, HUVEC, immunofluorescence, MLSMR starter and 10KST1 sets (AID 487;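 active means visually confirmed hit in the image check and inhibition above 20%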;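 on inhibition: signal is fraction of cell area covered by stained E-selectin grains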;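 on nuclei count: 100% = median nuclei count of all wells on the same plate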); details: HUVEC TNFalpha-induced E-selectin immunofluorescence imaging, at 2 µM; inhibition: stronger effect = higher value; nuclei count: measured here: cell number, toxicity
[4] = target: Voltage-gated potassium channel subunit beta-2 (Rattus norvegicus) (UniProt P62483); assay: KvBeta enzyme negative modulators, primary screen, biochemical, NADPH fluorescence (AID 622;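 active means fluorescence slope higher than the sample average by over 3 SD, cut at about -0.22 in these data, passing the limit was not always enough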;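 further: slope of raw intensity against log time taken from 70 to 1610 s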); details: recombinant KvBeta, 4-cyanobenzaldehyde reduction, at 10 µM, stronger effect = higher value
[5] = target: Voltage-gated potassium channel subunit beta-2 (Rattus norvegicus) (UniProt P62483); assay: KvBeta positive modulators, primary screen, biochemical, NADPH fluorescence (AID 623;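 active means NADPH fluorescence slope more negative than the mean of all samples by about 3 SD, 99.7% confidence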;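 further: fluorescence intensity change per second fitted from 20 to 320 s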); details: Recombinant KvBeta, NADPH fluorescence decrease slope, 10 min; at 10 µM; stronger effect = lower value
[6] = target: Muscarinic acetylcholine receptor M4 (Homo sapiens) (UniProt P08173); assay: compounds altering M4/GIRK thallium flux, either direction, primary screen, M4 allosteric agonist project, cell-based, HEK293 M4/GIRK, BTC-AM (AID 625;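 active means fluorescence slope after compound addition differing from the mean of all tested samples at 99.7% confidence, mostly higher but some lower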;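 further: thallium influx through GIRK channels coupled to M4 in HEK293 cells with BTC-AM dye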); details: at 10 µM, actives lie on both sides
Summary of the method: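 Assay system: HEK293 cells with M4 receptor and GIRK channels / Controls: carbachol and DMSO controls / Schedule: 1 h dye loading, 2 min kinetic read / Technique: kinetic fluorescence with BTC-AM dye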

[7] = inhibitors of Sendai virus-induced IRF3 signaling, primary screen, TLR/RLR signaling modifier project, cell-based, Sendai virus stimulus, luciferase, 10K MLSCN set (AID 602276); details: HEK293 RL24 IRF3 luciferase reporter, at 10 µM, stronger effect = higher value;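 further: firefly luciferase from ISG56 promoter only with Renilla not read in this screen; 0% = Sendai virus plus DMSO and 100% = medium plus DMSO without virus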
[8] = inhibitors of poly I:C-induced TLR3 signaling, primary screen, cell-based, poly I:C stimulus, luciferase, 10K MLSCN set (AID 602277;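 active means inhibition of the reporter signal at or above 50%; inactive means inhibition below 50%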); details: HEK293-TLR3 RL24 IRF3 luciferase reporter, at 10 µM, stronger effect = higher value

Muscarinic acetylcholine receptor M4 (Homo sapiens), sequence (P08173 whole entry, looked up): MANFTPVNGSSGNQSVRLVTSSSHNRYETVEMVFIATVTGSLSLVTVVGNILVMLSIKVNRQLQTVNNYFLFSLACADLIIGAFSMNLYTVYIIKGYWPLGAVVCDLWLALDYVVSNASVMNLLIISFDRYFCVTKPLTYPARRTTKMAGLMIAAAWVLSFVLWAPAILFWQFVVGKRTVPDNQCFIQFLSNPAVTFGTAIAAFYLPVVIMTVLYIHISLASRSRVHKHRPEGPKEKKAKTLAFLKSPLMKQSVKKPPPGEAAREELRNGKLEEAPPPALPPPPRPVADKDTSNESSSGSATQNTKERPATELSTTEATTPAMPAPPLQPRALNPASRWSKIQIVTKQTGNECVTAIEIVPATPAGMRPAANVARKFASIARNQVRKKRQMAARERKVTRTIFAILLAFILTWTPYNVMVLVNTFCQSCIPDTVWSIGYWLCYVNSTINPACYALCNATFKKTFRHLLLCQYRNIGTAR
Voltage-gated potassium channel subunit beta-2 (Rattus norvegicus), sequence (P62483 whole entry, looked up): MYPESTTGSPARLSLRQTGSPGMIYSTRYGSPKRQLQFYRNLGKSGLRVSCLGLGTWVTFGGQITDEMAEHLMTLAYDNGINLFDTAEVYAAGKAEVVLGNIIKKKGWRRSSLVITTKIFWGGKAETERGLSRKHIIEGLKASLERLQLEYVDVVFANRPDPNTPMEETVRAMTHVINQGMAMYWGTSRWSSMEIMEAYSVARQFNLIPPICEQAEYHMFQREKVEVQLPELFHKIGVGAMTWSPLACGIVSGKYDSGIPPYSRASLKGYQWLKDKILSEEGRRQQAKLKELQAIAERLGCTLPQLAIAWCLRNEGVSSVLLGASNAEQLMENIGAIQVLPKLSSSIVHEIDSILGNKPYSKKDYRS

| SMILES | cell count [1] | inhibition [1] | inhibition of aggregation [2] | nuclei count [2] | inhibition [3] | nuclei count [3] | fluorescence slope [4] | NADPH fluorescence slope [5] | fluorescence slope [6] | inhibition [7] | inhibition [8] |
| --- | --- | --- | --- | --- | --- | --- | --- | --- | --- | --- | --- |
| CC(=O)Nc1ccc(N2CCN(Cc3ccccc3F)CC2)cc1 | 452 | 19.4% (inactive) | 12.1% (inactive) | 102% | 34.5% (inactive) | 120% | -0.579 (inactive) | -3.8e-05 (inactive) | 0.0111 (inactive) | 8.54% (inactive) | 19% (inactive) |
| CCOC(=O)C1=C(CC)Nc2ccccc2N=C1NC(=O)Cn1cnc2ccccc2c1=O | 529 | 6.3% (inactive) | 6.9% (inactive) | 117% | -28.7% (inactive) | 123% | -0.534 (inactive) | -4.1e-05 (inactive) | 0.00608 (inactive) | 10.4% (inactive) | 20% (inactive) |
| COc1ccccc1NC(=O)N1CCN(c2cccc(C(F)(F)F)c2)CC1 | 380 | 4.7% (inactive) | 12.5% (inactive) | 107% | -103% (inactive) | 118% | -0.27 (inactive) | -2.7e-05 (inactive) | 0.00535 (inactive) | -10.2% (inactive) | -42% (inactive) |
| COCCn1c(=O)[nH]c2cc(C(=O)N3CCN(c4ccccc4OC)CC3)ccc2c1=O | 806 | -7.9% (inactive) | 5.5% (inactive) | 102% | -28.7% (inactive) | 117% | -0.44 (inactive) | 9.4e-06 (inactive) | 0.00559 (inactive) | 10.5% (inactive) | 12.4% (inactive) |
| COC(=O)c1cnn2c(C(F)(F)F)cc(-c3ccco3)nc12 | 246 | 0.2% (inactive) | 38.2% (inactive) | 75.8% | 42.4% (inactive) | 72.5% | -0.276 (inactive) | -8.1e-06 (inactive) | 0.00336 (inactive) | 8.92% (inactive) | 9.22% (inactive) |
| CC(C)[C@H](NC(=O)[C@@H]1CSCN1C(=O)OC(C)(C)C)C(=O)NCC1CCC(C(=O)O)CC1 (stereo partly specified) | 341 | 8.6% (inactive) | 11.9% (inactive) | 92.5% | 17.3% (inactive) | 84.4% | -0.579 (inactive) | 1.8e-05 (inactive) | 0.00513 (inactive) | 25.1% (inactive) | 22.7% (inactive) |
| CCOCCCNC(=O)C1CCC(=O)N1CCc1ccccc1 (stereo unspecified) | 237 | 2.7% (inactive) | 1.1% (inactive) | 92.5% | -20% (inactive) | 95.1% | -0.568 (inactive) | -6.9e-06 (inactive) | 0.00522 (inactive) | 5.67% (inactive) | 12.9% (inactive) |
| CCn1nccc1C(=O)Nc1nccs1 | 392 | -0.5% (inactive) | -32.5% (inactive) | 108% | -45.2% (inactive) | 103% | -0.456 (inactive) | -4.4e-05 (inactive) | 0.00538 (inactive) | 16.4% (inactive) | 9.69% (inactive) |
| CCOC(=O)C1CCCN(S(=O)(=O)c2cccs2)C1 (stereo unspecified) | 243 | 11.2% (inactive) | -5.5% (inactive) | 95.8% | -8.8% (inactive) | 95.2% | -0.479 (inactive) | 1.6e-05 (inactive) | 0.00471 (inactive) | -3.56% (inactive) | 4.98% (inactive) |
| COc1ccccc1-c1nc(C#N)c(N2CCN(c3ccccc3)CC2)o1 | 730 | -10.2% (inactive) | 17% (inactive) | 119% | -96.9% (inactive) | 93.4% | -0.495 (inactive) | 1.8e-05 (inactive) | 0.00604 (inactive) | 15.8% (inactive) | 12% (inactive) |
| CCOC(=O)Nc1ccc2c(c1)N(C(=O)CN(CC)CC)c1ccccc1C=C2 | 389 | 3.3% (inactive) | -9.7% (inactive) | 108% | -96.2% (inactive) | 119% | -0.577 (inactive) | -0.000132 (inactive) | 0.00312 (inactive) | 18.3% (inactive) | 26.3% (inactive) |
| CCC1(CC)NC(=O)NC1=O | 665 | 2.2% (inactive) | -5.3% (inactive) | 89.9% | 12.8% (inactive) | 106% | -0.588 (inactive) | -8.1e-05 (inactive) | 0.00419 (inactive) | 16.7% (inactive) | 8.56% (inactive) |
| c1ccc(-c2noc(C34CC5CC(CC(C5)C3)C4)n2)nc1 | 362 | 10.2% (inactive) | 17.1% (inactive) | 98.3% | -53.7% (inactive) | 102% | -0.554 (inactive) | -0.00016 (inactive) | 0.00439 (inactive) | -32.9% (inactive) | -64.6% (inactive) |
| COc1cc2c(cc1OC)-c1cc(OCc3cccnc3)nc(=O)n1CC2 | 753 | -8.4% (inactive) | -4.9% (inactive) | 96.1% | -49% (inactive) | 116% | -0.0427 (active) | -1.1e-05 (inactive) | 0.00535 (inactive) | 31.6% (inactive) | 28.8% (inactive) |
| COc1cc(C(=O)N2CCN(C(=O)CC(C)C)CC2)cc(OC)c1OC | 550 | 3.6% (inactive) | 5% (inactive) | 105% | -73.6% (inactive) | 117% | -0.47 (inactive) | 7.6e-05 (inactive) | 0.00561 (inactive) | -10.1% (inactive) | -1.34% (inactive) |
| CCOC(=O)Nc1ccc(OC)cc1S(=O)(=O)N1CCCCC1 | 714 | 3.3% (inactive) | -24% (inactive) | 87.3% | -14.6% (inactive) | 111% | -0.586 (inactive) | 2.6e-05 (inactive) | 0.00355 (inactive) | 11.7% (inactive) | 17% (inactive) |
| COC(=O)c1c(C)oc2ccc(NS(=O)(=O)c3cccs3)cc12 | 435 | 3.4% (inactive) | 1.4% (inactive) | 99.1% | -85.7% (inactive) | 114% | -0.534 (inactive) | -8.8e-05 (inactive) | 0.0032 (inactive) | 20.8% (inactive) | 10.9% (inactive) |
| O=C(O)CCCCCNc1nc(=S)[nH]c2ccccc12 | 494 | -7.5% (inactive) | 20% (inactive) | 102% | 9.6% (inactive) | 105% | -0.384 (inactive) | 2.9e-05 (inactive) | 0.0068 (inactive) | 11.5% (inactive) | 19.2% (inactive) |
| CCCc1cc(=O)n2[nH]c(-c3ccc(Br)cc3)cc2n1 | 320 | 1.7% (inactive) | -4.6% (inactive) | 98.8% | -27.5% (inactive) | 119% | -0.473 (inactive) | -2.2e-05 (inactive) | 0.00575 (inactive) | -22.4% (inactive) | -15.4% (inactive) |
| CCCCOc1ccc(C(=O)Nc2ccc(N3CCN(C(=O)C(C)C)CC3)cc2)cc1 | 825 | -3.3% (inactive) | -19.5% (inactive) | 92.4% | -59.7% (inactive) | 115% | -0.44 (inactive) | -1.7e-05 (inactive) | 0.0053 (inactive) | 13.8% (inactive) | -10.4% (inactive) |
| CCC(C)NC(=O)c1cc(-c2ccc(OC)cc2)on1 (stereo unspecified) | 689 | -15.5% (inactive) | 1.3% (inactive) | 101% | 13.2% (inactive) | 108% | -0.286 (inactive) | -1.4e-05 (inactive) | 0.00668 (inactive) | -45.5% (inactive) | -170% (inactive) |
| COc1ccc(NCc2nnc(SCC(=O)Nc3cc(C)cc(C)c3)o2)cc1 | 396 | -1.1% (inactive) | 8.7% (inactive) | 101% | 36.7% (inactive) | 79.5% | -0.4 (inactive) | -0.000139 (inactive) | 0.00688 (inactive) | 11% (inactive) | 22.6% (inactive) |
| CCOC(=O)c1cc(C)n(CCCN2CCOCC2)c1C | 678 | 2.6% (inactive) | -5.8% (inactive) | 114% | -162% (inactive) | 109% | -0.473 (inactive) | 1.5e-05 (inactive) | 0.00505 (inactive) | 0.506% (inactive) | 19.3% (inactive) |
| CC(C)CNC(=O)C1C2C=CC(C2)C1C(=O)O (stereo unspecified) | 456 | -2.9% (inactive) | -8.2% (inactive) | 98.4% | -33.7% (inactive) | 128% | -0.535 (inactive) | -4e-05 (inactive) | 0.00535 (inactive) | 13.4% (inactive) | 20.4% (inactive) |
| COc1cc(-c2nc(S(=O)(=O)c3ccccc3)c(N3CCOCC3)o2)cc(OC)c1OC | 439 | 6% (inactive) | -5.3% (inactive) | 108% | -286% (inactive) | 126% | -0.471 (inactive) | -0.000303 (inactive) | 0.0029 (inactive) | 14.4% (inactive) | 15.3% (inactive) |
| Cc1nc2ccc(NC(=O)N3CCC(c4ccccc4)C3)cc2nc1C (stereo unspecified) | 551 | 4.3% (inactive) | 9.2% (inactive) | 106% | 20.7% (inactive) | 68.5% | -0.0383 (inactive) | 9.4e-06 (inactive) | 0.00546 (inactive) | -0.553% (inactive) | -40.6% (inactive) |
